Here are results for two compounds from ChEMBL document CHEMBL4364291, “Benzylideneacetone Derivatives Inhibit Osteoclastogenesis and Activate Osteoblastogenesis Independently Based on Specific Structure-Activity Relationship” (J Med Chem, 2019).

Calls of active or inactive are those of the source. No cut-off for these calls is given here.

The nature of series [1]: Terminal half-life in ICR mouse at 2 mg/kg, iv measured up to 8 hrs by LC-MS/HPLC analysis. In kind it is ADME, organism-based. Particulars: in vivo, read-out: beta t1/2 (converted). The essentials: (§1)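 Six-week-old male ICR mice (n = 3) were kept at 25 ± 2 °C on a 12 h light/dark cycle and dosed iv or po. Total plasma concentration (bound plus unbound) was plotted against time. Terminal T1/2 came from the elimination phase: a two-compartment fit for po dosing and a single-compartment fit for iv dosing.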

The nature of series [2]: Terminal half-life in ICR mouse at 10 mg/kg, po administered via gavage measured up to 8 hrs by LC-MS/HPLC analysis. In kind it is ADME, organism-based. Particulars: in vivo, read-out: beta t1/2 (converted). The essentials:
as §1

Series [3] can be described thus: Terminal half-life in ICR mouse at 50 mg/kg, po administered via gavage measured up to 8 hrs by LC-MS/HPLC analysis. In kind it is ADME, organism-based. The note with it: in vivo, read-out: beta t1/2 (converted). A digest of the protocol:
as §1

Series [4] can be described thus: Cmax in ICR mouse at 10 mg/kg, po administered via gavage measured up to 8 hrs by LC-MS/HPLC analysis. The arrangement: dose 10 mg/kg, route oral. The class given is ADME, organism-based. The note with it: in vivo. The essentials: (§2)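 Six-week-old male ICR mice, housed at 25 ± 2 °C, 60 ± 10% humidity, 12 h light/dark. Dosing was iv at 2 mg/kg or po at 10 and 50 mg/kg. Plasma concentrations were total, bound plus unbound. AUC∞ is from time zero to infinity. F = (AUCpo/AUCiv) × 100. Cmax and AUC∞ are mean ± SD of three mice.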

The nature of series [5]: Cmax in ICR mouse at 50 mg/kg, po administered via gavage measured up to 8 hrs by LC-MS/HPLC analysis. The arrangement: dose 50 mg/kg, route oral. The class given is ADME, organism-based. The note with it: in vivo. The essentials: as §2
A short description of series [6]: AUC (0 to infinity) in ICR mouse at 2 mg/kg, iv measured up to 8 hrs by LC-MS/HPLC analysis. In kind it is ADME, organism-based. Further details: dose 2 mg/kg, time infinity, route intravenous. The note with it: in vivo. The essentials: as §2
Series [7] is described as follows: AUC (0 to infinity) in ICR mouse at 10 mg/kg, po administered via gavage measured up to 8 hrs by LC-MS/HPLC analysis. The class given is ADME, organism-based. The note with it: in vivo. Further details: dose 10 mg/kg, route oral, time infinity. A digest of the protocol: as §2
Series [8] in a line: Inhibition of M-CSF/RANKL-induced osteoclast differentiation in C57BL/6 mouse bone marrow macrophage assessed as reduction in multinucleated TRAP+ cells incubated for 6 days with fresh media replacement on day 3 and measured on day 6 by TRAP staining-based microscopic analysis. In kind it is functional, cell-based. Particulars: C57BL/6, BMDM. The essentials: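 BMM came from femur and tibia marrow of 5–8-week-old male C57BL/6 mice and were purified over lymphocyte separation medium. Cells, 1 × 10^5 per well, were grown in α-MEM/10% FBS with M-CSF (60 ng/mL) and RANKL (150 ng/mL) for 6 d, medium changed day 3. Compound range was 0.01−100 μM. TRAP+ multinucleated cells were counted on day 6.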

A further series concerns BMDM. Kind of series: Inhibition of M-CSF/RANKL-induced osteoclast differentiation in C57BL/6 mouse bone marrow macrophages co-cultured with mouse MC3T3-E1 cells assessed as reduction in multinucleated TRAP+ cells at 10 uM measured on day 6 by TRAP staining-based inverted microscopic analysis. The class given is functional, cell-based. The essentials: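 C57BL/6 BMM were cocultured with MC3T3-E1 preosteoblasts in osteoclast and osteoblast differentiation factors. The negative control had M-CSF only. Compound was added at a final 10 μM. TRAP staining and inverted-microscope inspection were done on day 6.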

The nature of series [9]: AUC (0 to infinity) in ICR mouse at 50 mg/kg, po administered via gavage measured up to 8 hrs by LC-MS/HPLC analysis. Further details: dose 50 mg/kg, time infinity, route oral. The note with it: in vivo. In kind it is ADME, organism-based. A digest of the protocol:
as §2

Series [10] concerns MC3T3-E1. Kind of series: Osteo-blastogenic activity in mouse MC3T3-E1 cells assessed as stimulation of ALP activity at 10 uM supplemented with fresh medium every 3 to 4 days and measured after 14 days relative to control. The class given is functional. A digest of the protocol: (§3)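 MC3T3-E1 subclone 4 osteoblastic cells were grown in α-MEM at 37 °C under 5% CO2 with compound present during differentiation. ALP activity was read 14 d after induction and expressed as % of untreated cells. Values are mean ± SD of three independent experiments.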

For series [11], the system named is MC3T3-E1. Kind of series: Osteo-blastogenic activity in mouse MC3T3-E1 cells assessed as stimulation of ALP activity at 50 uM supplemented with fresh medium every 3 to 4 days and measured after 14 days relative to control. In kind it is functional. A digest of the protocol: as §3
The nature of series [12]: Oral bioavailability in ICR mouse at 10 mg/kg administered via gavage measured up to 8 hrs by LC-MS/HPLC analysis. In kind it is ADME, organism-based. Particulars: in vivo. The essentials:
as §2

Series [13] in a line: Oral bioavailability in ICR mouse at 50 mg/kg administered via gavage measured up to 8 hrs by LC-MS/HPLC analysis. In kind it is ADME, organism-based. Particulars: in vivo. A digest of the protocol:
as §2

Series [14] relates to Mus musculus. Kind of series: Antiosteoporotic activity in ddY mouse model of OVX-induced osteoporosis assessed as increase in femur bone mineral density at 10 mg/kg, po administered once daily via gavage for 4 weeks by microcomputed tomographic analysis. In kind it is functional, organism-based. A digest of the protocol: (§4)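 Female ddY mice were ovariectomized. Oral gavage began 1 week after surgery and ran once daily for 28 d. Vehicle was 300 μL PBS containing 0.5% (v/v) DMSO, also given to sham and OVX controls. Mice were then euthanized and femur and tibia fixed for CT imaging. Values are mean ± SD of four mice.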

In series [15] the test system is Mus musculus. Kind of series: Antiosteoporotic activity in ddY mouse model of OVX-induced osteoporosis assessed as increase in ratio of bone volume/trabecular volume in femur bone at 10 mg/kg, po administered once daily via gavage for 4 weeks by microcomputed tomographic analysis. In kind it is functional, organism-based. A digest of the protocol: as §4
For series [16], the system named is Mus musculus. Kind of series: Antiosteoporotic activity in ddY mouse model of OVX-induced osteoporosis assessed as increase in cross-sectional thickness in femur bone at 10 mg/kg, po administered once daily via gavage for 4 weeks by microcomputed tomographic analysis. In kind it is functional, organism-based. The essentials:
as §4

The subject of series [17] is Mus musculus. Kind of series: Antiosteoporotic activity in ddY mouse model of OVX-induced osteoporosis assessed as increase in trabecular number in femur bone at 10 mg/kg, po administered once daily via gavage for 4 weeks by microcomputed tomographic analysis. The class given is functional, organism-based. A digest of the protocol:
as §4

Series [18] has as its system Mus musculus. Kind of series: Antiosteoporotic activity in ddY mouse model of OVX-induced osteoporosis assessed as increase in trabecular thickness in femur bone at 10 mg/kg, po administered once daily via gavage for 4 weeks by microcomputed tomographic analysis. In kind it is functional, organism-based. The essentials: as §4
For series [19], the system named is Mus musculus. Kind of series: Antiosteoporotic activity in ddY mouse model of OVX-induced osteoporosis assessed as reduction in trabecular separation in femur bone at 10 mg/kg, po administered once daily via gavage for 4 weeks by microcomputed tomographic analysis. The class given is functional, organism-based. A digest of the protocol: as §4
The test system of series [20] is Mus musculus. Kind of series: Antiosteoporotic activity in ddY mouse model of OVX-induced osteoporosis assessed as increase in new bone volume in femur bone at 10 mg/kg, po administered once daily via gavage for 4 weeks by microcomputed tomographic analysis. In kind it is functional, organism-based. A digest of the protocol:
as §4

The nature of series [21]: Cytotoxicity against mouse RAW264.7 cells after 24 hrs by MTT assay. The note with it: read-out: LD50. In kind it is cell-based. The essentials: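 RAW264.7 macrophages (preosteoclast line) were kept in DMEM at 37 °C under 5% CO2 and tested without RANKL. MTT read-out of growth and survival, expressed as LD50.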
Series [22] can be described thus: Toxicity in ddY mouse model of OVX-induced osteoporosis assessed as increase in body weight at 10 mg/kg, po administered once daily via gavage for 4 weeks measured 5 weeks post OVX-challenge. In kind it is organism-based. The note with it: in vivo, 840 h. A digest of the protocol: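 Dosing of ddY mice began one week after ovariectomy: compound in 300 μL of 0.5% (v/v) DMSO-containing PBS by gavage once daily for 28 d. OVX and sham controls received vehicle. Body weight was compared with sham control 5 weeks after OVX.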

In the case of `CC(=O)/C=C/c1ccc(O)c(O)c1`, the half-life was 0.4 h in series [1], 2.1 h in [2] and 3.1 h in series [3]. Besides, the Cmax in [4] was 200 nM; in series [5], 1100 nM. The AUC(0-inf) in series [6] worked out at 0.039 µM·h; in [7], 0.14 µM·h; in series [9], 0.66 µM·h. For the same compound, the IC50 in series [8] was determined as 7.8 µM. In addition, the inhibition result in the series with BMDM is “Active”. The Activity in the series with MC3T3-E1 [10] is given as 120%; in the series on MC3T3-E1 [11], 280%; in [22] it was “Toxic”. For the same compound, the bioavailability in [12] worked out at 66%; in [13], 76%. Further, the result in the series on Mus musculus [14], with Mus musculus [15], in the series with Mus musculus [16], in the series with Mus musculus [17], in the series with Mus musculus [18] and in the series on Mus musculus [19] was Active. For the same compound, in the series with Mus musculus [20], the result was Active. Besides, the CC50 at 24 h in series [21] amounted to 500 µM.
In the case of `COc1ccc(/C=C/C(C)=O)cc1O`, the figures for the half-life in series [1], in series [2] and in [3] were 1 h, 1.2 h and 2.2 h, respectively. For the same compound, the Cmax in series [4] was determined as 160 nM; in series [5] it was 880 nM. Moreover, the values for the AUC(0-inf) in series [6], in series [7] and in series [9] were 0.1 µM·h, 0.14 µM·h and 0.72 µM·h, respectively. Also, the IC50 in series [8] is 0.11 µM. For the same compound, the Activity in the series with MC3T3-E1 [10] is 100%; with MC3T3-E1 [11], 180%; in [22] it was “Toxic”. In addition, the bioavailability turned out to be 26% in [12] and 29% in series [13]. Besides, the outcome in the series on Mus musculus [14], in the series with Mus musculus [15], in the series with Mus musculus [16], in the series on Mus musculus [17], with Mus musculus [18] and in the series on Mus musculus [19] was Active. Besides, the result with Mus musculus [20] was Active. For the same compound, in series [21], the CC50 at 24 h is > 5000 µM.

In general, Cmax refers to the peak of the concentration-time curve. For orientation: AUC(0-inf) means the area under the concentration-time curve extrapolated to infinity. A higher AUC(0-inf) goes with more exposure. The IC50 is the concentration at which inhibition is half-maximal. What is called bioavailability is the share of a dose that reaches the circulation, judged against a reference dose that is usually intravenous. Read a high bioavailability as much systemic uptake.
